From ChEMBL document CHEMBL2417474, “Synthesis, antiproliferative and anti-inflammatory activities of some novel 6-aryl-2-(p-(methanesulfonyl)phenyl)-4,5-dihydropyridazi-3(2H)-ones” (Eur J Med Chem, 2013)

Legend:
ACHN = assay: Growth inhibition of human ACHN cells after 48 hrs by sulforhodamine B assay; type: functional
Outline: (§1)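 NCI 60-cell-line panel grown in RPMI-type medium with 5% fetal calf serum and 2 mM L-glutamine. Cells preincubated 24 h, then exposed continuously for 48 h to compound in DMSO at 10^-4 to 10^-8 M (five 10-fold levels). Growth read by SRB protein stain. GI50 is the concentration giving a 50% reduction in net protein increase relative to control cells.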

UACC-62 = assay: Growth inhibition of human UACC62 cells assessed as cell growth at 10 uM after 48 hrs by sulforhodamine B assay; type: functional; settings: UACC-62, 48 h, read-out: Activity
Outline: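 Single-dose NCI screen. Tumor lines were cultured in medium with 5% fetal calf serum and 2 mM L-glutamine, preincubated 24 h, then given compound in DMSO. After 48 h continuous exposure, cell growth was estimated by sulforhodamine B protein assay.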

KM12 = assay: Growth inhibition of human KM12 cells after 48 hrs by sulforhodamine B assay; type: functional; settings: KM12, 48 h; outline: as §1
[1] = Growth inhibition of human HCC2998 cells assessed as cell growth at 10 uM after 48 hrs by sulforhodamine B assay; type: functional; settings: HCC 2998, 48 h, read-out: Activity
IGROV-1 [2] = assay: Growth inhibition of human IGROV1 cells after 48 hrs by sulforhodamine B assay; type: functional; settings: IGROV-1, 48 h; outline: as §1
IGROV-1 [3] = assay: Growth inhibition of human IGROV1 cells assessed as cell growth at 10 uM after 48 hrs by sulforhodamine B assay; type: functional; settings: IGROV-1, 48 h, read-out: Activity
MDA-MB-468 [4] = assay: Growth inhibition of human MDA-MB-468 cells assessed as cell growth at 10 uM after 48 hrs by sulforhodamine B assay; type: functional; settings: MDA-MB-468, 48 h, read-out: Activity
CCRF-CEM = assay: Growth inhibition of human CCRF-CEM cells after 48 hrs by sulforhodamine B assay; type: functional, cell-based; outline: as §1
DU-145 = assay: Growth inhibition of human DU145 cells assessed as cell growth at 10 uM after 48 hrs by sulforhodamine B assay; type: functional; settings: DU-145, 48 h, read-out: Activity
MDA-MB-435 [5] = assay: Growth inhibition of human MDA-MB-435 cells after 48 hrs by sulforhodamine B assay; type: functional; settings: MDA-MB-435, 48 h
Outline: (§2)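 NCI 60-cell-line panel. Cells were grown in medium with 5% fetal calf serum and 2 mM L-glutamine, then preincubated 24 h in plates. Compounds were added from DMSO at five 10-fold concentrations from 100 to 0.01 µM and left on cells continuously for 48 h. Cell growth was read by sulforhodamine B protein stain. GI50 is the concentration that halves net protein increase relative to control cells.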

RXF 393 = assay: Growth inhibition of human RXF393 cells after 48 hrs by sulforhodamine B assay; type: functional; settings: RXF 393, 48 h; outline: as §2
UO-31 = assay: Growth inhibition of human UO31 cells after 48 hrs by sulforhodamine B assay; type: functional; settings: UO-31, 48 h
Outline: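 NCI 60-line panel. Cells were grown in medium with 5% fetal calf serum and 2 mM L-glutamine and preincubated 24 h in plates. Compound in DMSO was added at 10^-4 to 10^-8 M (five 10-fold levels), with continuous exposure for 48 h. Growth was read by SRB protein staining. GI50 is the concentration giving 50% reduction in net protein increase versus control cells.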

Rattus norvegicus = assay: Antiinflammatory activity in Wistar rat assessed as inhibition of carrageenan-induced paw edema at 0.05 mmol/kg, po administered 30 mins prior challenge measured after 3 hrs; type: functional
Outline: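 Wistar rats of either sex, 150–175 g, fasted 16 h, 6 per group. Dosed orally at 0.05 mmol/kg, suspended in 1% CMC in water (10 ml/kg). 30 min later, 0.1 ml of 1% carrageenan in saline injected subplantar into the left hind paw. Paw volume read by plethysmometer at 0, 3 and 5 h. % inhibition = (1 − Vt/Vc) × 100 against the vehicle group.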

SK-OV-3 = assay: Growth inhibition of human SKOV3 cells after 48 hrs by sulforhodamine B assay; type: functional; settings: SK-OV-3, 48 h; outline: as §2
SF-268 = assay: Growth inhibition of human SF268 cells assessed as cell growth at 10 uM after 48 hrs by sulforhodamine B assay; type: functional; settings: SF-268, 48 h, read-out: Activity
Malme-3M = assay: Growth inhibition of human MALME-3M cells assessed as cell growth at 10 uM after 48 hrs by sulforhodamine B assay; type: functional; settings: read-out: Activity
PC-3 = assay: Growth inhibition of human PC3 cells after 48 hrs by sulforhodamine B assay; type: functional; settings: PC-3, 48 h; outline: as §2
MDA-MB-435 [6] = assay: Growth inhibition of human MDA-MB-435 cells assessed as cell growth at 10 uM after 48 hrs by sulforhodamine B assay; type: functional; settings: MDA-MB-435, 48 h, read-out: Activity
MCF7 = assay: Growth inhibition of human MCF7 cells after 48 hrs by sulforhodamine B assay; type: functional; settings: MCF7, 48 h; outline: as §1
OVCAR-4 [7] = assay: Growth inhibition of human OVCAR4 cells after 48 hrs by sulforhodamine B assay; type: functional; settings: OVCAR-4, 48 h; outline: as §2
OVCAR-4 [8] = assay: Growth inhibition of human OVCAR4 cells assessed as cell growth at 10 uM after 48 hrs by sulforhodamine B assay; type: functional; settings: OVCAR-4, 48 h, read-out: Activity
K562 = assay: Growth inhibition of human K562 cells after 48 hrs by sulforhodamine B assay; type: functional; settings: K562, 48 h; outline: as §1
SK-MEL-28 = assay: Growth inhibition of human SK-MEL-28 cells assessed as cell growth at 10 uM after 48 hrs by sulforhodamine B assay; type: functional; settings: SK-MEL-28, 48 h, read-out: Activity
[9] = Growth inhibition of human Hs 578T cells assessed as cell growth at 10 uM after 48 hrs by sulforhodamine B assay; type: functional; settings: read-out: Activity
SR = assay: Growth inhibition of human SR cells after 48 hrs by sulforhodamine B assay; type: functional; outline: as §2
MDA-MB-468 [10] = assay: Growth inhibition of human MDA-MB-468 cells after 48 hrs by sulforhodamine B assay; type: functional; settings: MDA-MB-468, 48 h; outline: as §2
SK-MEL-5 = assay: Growth inhibition of human SK-MEL-5 cells after 48 hrs by sulforhodamine B assay; type: functional; settings: SK-MEL-5, 48 h; outline: as §2
MOLT-4 = assay: Growth inhibition of human MOLT4 cells after 48 hrs by sulforhodamine B assay; type: functional; settings: MOLT-4, 48 h; outline: as §2
[11] = read-out: LC50 (the source's name)

## Cc1cc(O)ccc1C1=NN(c2ccc(S(C)(=O)=O)cc2)C(=O)CC1
ACHN
  GI50: 37.8 µM
  LC50 (concentration killing 50% of starting cells): > 100 µM
  TGI: > 100 µM
UACC-62
  growth at 10 µM: 52.9%
KM12
  GI50: 4.22 µM
  LC50: > 100 µM
  TGI: > 100 µM
[1]
  growth at 10 µM: 78.6%
IGROV-1 [2]
  GI50: 7.13 µM
  LC50: > 100 µM
  TGI: > 100 µM
IGROV-1 [3]
  growth at 10 µM: 43.5%
MDA-MB-468 [4]
  growth at 10 µM: 103%
CCRF-CEM
  GI50: 9.09 µM
  TGI: > 100 µM
CCRF-CEM; [11]
  CC50: > 100 µM
DU-145
  growth at 10 µM: 92.2%
MDA-MB-435 [5]
  GI50: 1.28 µM
  LC50 (concentration killing 50% of starting cells): > 100 µM
  TGI: 5.83 µM
RXF 393
  GI50: 12.8 µM
  LC50 (50% lethal concentration): > 100 µM
  TGI: > 100 µM
UO-31
  GI50: 14.8 µM
  LC50 (concentration killing 50% of cells): > 100 µM
  TGI: > 100 µM
Rattus norvegicus
  inhibition in vivo at 50 µmol/kg: 33.3%
SK-OV-3
  GI50: 9.77 µM
  LC50: > 100 µM
  TGI: > 100 µM
SF-268
  growth at 10 µM: 80.3%
Malme-3M
  growth at 10 µM: 52.7%
PC-3
  GI50: 14.8 µM
  LC50: > 100 µM
  TGI: > 100 µM
MDA-MB-435 [6]
  growth at 10 µM: -8.25%
MCF7
  GI50: 20.7 µM
  LC50 (concentration killing 50% of cells): > 100 µM
  TGI: > 100 µM
OVCAR-4 [7]
  GI50: 76.9 µM
  LC50: > 100 µM
  TGI: > 100 µM
OVCAR-4 [8]
  growth at 10 µM: 98%
K562
  GI50: 3.74 µM
  TGI: > 100 µM
K562; [11]
  CC50: > 100 µM
SK-MEL-28
  growth at 10 µM: 81.2%
[9]
  growth at 10 µM: 87%
SR
  GI50: 3.39 µM
  LC50: > 100 µM
  TGI: > 100 µM
MDA-MB-468 [10]
  GI50: 11 µM
  LC50 (concentration killing 50% of cells): > 100 µM
  TGI: 44.3 µM
SK-MEL-5
  GI50: 5.49 µM
  LC50: > 100 µM
  TGI: > 100 µM
MOLT-4
  GI50: 14.3 µM
  LC50: > 100 µM
  TGI: > 100 µM
